According to ChEMBL document CHEMBL3352177, “C-glycoside mimetics inhibit glioma stem cell proliferation, migration, and invasion” (J Med Chem, 2014):

Tests used:
[1] = test system: A-431; assay: Antiproliferative activity against human A431 cells after 48 to 72 hrs by MTT assay; type: functional, cell-based
Summary of the method: (§1)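 MTT assay read 48 and 72 h after compound addition. Cell lines grown in DMEM with 10% heat-inactivated FCS, 2 mM L-glutamine, 1 mM sodium pyruvate; GBM stem cells grown as nonadherent neurospheres. IC50 by Hill equation fit; ≥3 independent experiments, each point repeated six times.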

[2] = Antiproliferative activity against human Caco2 cells after 48 to 72 hrs by MTT assay; type: functional, cell-based; conditions: Caco-2; summary of the method: as §1
[3] = test system: MDA-MB-231; assay: Antiproliferative activity against human MDA-MB-231 cells after 48 to 72 hrs by MTT assay; type: functional, cell-based; summary of the method: as §1
[4] = test system: MDA-MB-435; assay: Antiproliferative activity against human MDA-MB-435 cells after 48 to 72 hrs by MTT assay; type: functional, cell-based; summary of the method: as §1
[5] = Antiproliferative activity against human HuH7 cells after 48 to 72 hrs by MTT assay; type: functional, cell-based; conditions: Huh-7; summary of the method: as §1
[6] = Antiproliferative activity against mouse B16F10 cells after 48 to 72 hrs by MTT assay; type: functional, cell-based; conditions: B16-F10; summary of the method: as §1
[7] = test system: DU-145; assay: Antiproliferative activity against human DU145 cells after 48 to 72 hrs by MTT assay; type: functional, cell-based; summary of the method: as §1
[8] = test system: C6; assay: Antiproliferative activity against rat C6 cells after 48 to 72 hrs by MTT assay; type: functional, cell-based; summary of the method: as §1
[9] = test system: SNB-75; assay: Antiproliferative activity against human SNB75 cells after 48 to 72 hrs by MTT assay; type: functional, cell-based; summary of the method: as §1
[10] = Antiproliferative activity against human Gli7 cells after 48 to 72 hrs by MTT assay; type: functional, cell-based; summary of the method: as §1
[11] = Antiproliferative activity against human Gli4F11 cells after 48 to 72 hrs by MTT assay
[12] = Antimigratory activity against human Gli4 cells on matrix containing vitronectin after 24 hrs by 2-D migration assay; type: functional, cell-based
Summary of the method: (§2)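 Boyden chamber 2D migration toward serum over 24 h on fibronectin, vitronectin or laminin matrix. Cells in DMEM with 0.1% BSA in the upper compartment with or without compound; 10% FCS medium below. Gli4/Gli7 taken from neurosphere cultures. Migrated cells methanol-fixed, crystal violet stained, counted at ×200. Ki from Hill equation fit; ≥3 independent experiments, each point in quadruplicate.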

[13] = Antimigratory activity against human Gli4 cells on matrix containing fibronectin after 24 hrs by 2-D migration assay; type: functional, cell-based; summary of the method: as §2
[14] = Antimigratory activity against human Gli7 cells on matrix containing fibronectin after 24 hrs by 2-D migration assay; type: functional, cell-based; summary of the method: as §2
[15] = test system: SNB-75; assay: Antimigratory activity against human SNB75 cells on matrix containing fibronectin after 24 hrs by 2-D migration assay; type: functional, cell-based; summary of the method: as §2
[16] = test system: C6; assay: Antimigratory activity against rat C6 cells on matrix containing fibronectin after 24 hrs by 2-D migration assay; type: functional, cell-based; summary of the method: as §2
[17] = Antimigratory activity against human Gli7 cells on matrix containing vitronectin after 24 hrs by 2-D migration assay; type: functional, cell-based; summary of the method: as §2
[18] = test system: SNB-75; assay: Antimigratory activity against human SNB75 cells on matrix containing vitronectin after 24 hrs by 2-D migration assay; type: functional, cell-based; summary of the method: as §2
[19] = test system: C6; assay: Antimigratory activity against rat C6 cells on matrix containing vitronectin after 24 hrs by 2-D migration assay; type: functional, cell-based; summary of the method: as §2
[20] = Antimigratory activity against human Gli4 cells on matrix containing laminin after 24 hrs by 2-D migration assay; type: functional, cell-based; summary of the method: as §2
[21] = Antimigratory activity against human Gli7 cells on matrix containing laminin after 24 hrs by 2-D migration assay; type: functional, cell-based; summary of the method: as §2
[22] = test system: SNB-75; assay: Antimigratory activity against human SNB75 cells on matrix containing laminin after 24 hrs by 2-D migration assay; type: functional, cell-based; summary of the method: as §2
[23] = test system: C6; assay: Antimigratory activity against rat C6 cells on matrix containing laminin after 24 hrs by 2-D migration assay; type: functional, cell-based; summary of the method: as §2

Structure (SMILES)	IC50 [1] [µM]	IC50 [2] [µM]	IC50 [3] [µM]	IC50 [4] [µM]	IC50 [5] [µM]	IC50 [6] [µM]	IC50 [7] [µM]	IC50 [8] [µM]	IC50 [9] [µM]	IC50 [10] [µM]	IC50 [11] [µM]	further results
CC1(C)O[C@H]2[C@@H]([C@H]3COC(C)(C)O3)O[P@@](=O)(c3ccccc3)[C@@H](O)[C@H]2O1	0.98	> 100	6.08	11	> 100	10.2	> 100	> 100	13.4	3.72	8.56	
CC1(C)O[C@H]2[C@@H]([C@H]3COC(C)(C)O3)O[P@](=O)(c3ccccc3)[C@@H](OC(=O)c3ccccc3)[C@H]2O1	4.35	> 100	1.16	0.66	> 100	13.5	> 100	8.51	9.54	1.93	3.22	
CCCC[P@@]1(=O)O[C@H]([C@H]2COC(C)(C)O2)[C@@H]2OC(C)(C)O[C@@H]2[C@@H]1O	0.55	> 100	> 100	> 100	> 100	> 100	> 100	8.62	6.21	2.88	6.12	
CC1(C)O[C@@H]2[C@H](O1)[C@@H](O)[P@@](=O)(c1ccccc1)O[C@@H]2[C@H]1COC(C)(C)O1	0.77	> 100	5.6	11.6	> 100	10.4	> 100	> 100	16.1	5.81	11.4	
CC1(C)O[C@H]2[C@@H]([C@H]3COC(C)(C)O3)O[P@](=O)(c3ccccc3)[C@@H](Oc3ccc([N+](=O)[O-])c([N+](=O)[O-])c3)[C@H]2O1	0.84	> 100	6.35	2.66	23.8	2.59	> 100	9.44	6.99	1.93	2.87	
CC[P@@]1(=O)O[C@H]([C@H]2COC(C)(C)O2)[C@@H]2OC(C)(C)O[C@@H]2[C@@H]1O	> 100	> 100	> 100	> 100	> 100	> 100	> 100	8.66	4.92	2.5	3.8	Ki [12]: 0.194 µM; Ki [13]: 0.1 µM; Ki [14]: 0.064 µM; Ki [15]: 0.019 µM; Ki [16]: 0.027 µM; Ki [17]: 0.438 µM; Ki [18]: 0.066 µM; Ki [19]: 0.047 µM; Ki [20]: 0.239 µM; Ki [21]: 1.05 µM; Ki [22]: 0.027 µM; Ki [23]: 0.025 µM
CC1(C)O[C@@H]2[C@H](O1)[C@@H](N)[P@](=O)(c1ccccc1)O[C@@H]2[C@H]1COC(C)(C)O1	> 100	> 100	4.15	1.16	16.3	1.02	> 100	24.4	2.96	1.29	1.37	
CC(=O)N[C@@H]1[C@H]2OC(C)(C)O[C@H]2[C@@H]([C@H]2COC(C)(C)O2)O[P@@]1(=O)c1ccccc1	0.13	36	23.2	9.61	21.9	14.9	31.2	0.65	0.65	0.5	0.54	
CC1(C)O[C@@H]2[C@H](O1)[C@@H](NCc1ccccc1)[P@](=O)(c1ccccc1)O[C@@H]2[C@H]1COC(C)(C)O1	4.7	> 100	4.17	3.99	23.8	2.05	> 100	14.8	5.16	4.62	2.79	
Cc1ccc(S(=O)(=O)O[C@H]2[C@H]3OC(C)(C)O[C@H]3[C@@H]([C@H]3COC(C)(C)O3)O[P@]2(=O)c2ccccc2)cc1	4.44	> 100	2.66	4.02	> 100	1.64	> 100	6.99	9.42	2.8	5.41	
CC1(C)O[C@H]2[C@@H]([C@H]3COC(C)(C)O3)O[P@](=O)(c3ccccc3)[C@@H](Oc3ccc(N)cc3)[C@H]2O1	> 100	> 100	4.82	3.36	23.6	4.69	> 100	9.35	6.23	1.77	2.98	
Cc1ccc(N[C@@H]2[C@H]3OC(C)(C)O[C@H]3[C@@H]([C@H]3COC(C)(C)O3)O[P@@]2(=O)c2ccccc2)cc1	4.67	> 100	3.72	2.65	23.6	2.02	> 100	5.5	5.37	2.8	5.55	
CC(=O)O[C@H]1[C@H]2OC(C)(C)O[C@H]2[C@@H]([C@H]2COC(C)(C)O2)O[P@]1(=O)c1ccccc1	> 100	> 100	> 100	> 100	> 100	> 100	> 100	10.2	1.37	3.62	8.76	
CC1(C)O[C@H]2[C@@H]([C@H]3COC(C)(C)O3)O[P@](=O)(c3ccccc3)[C@@H](Oc3ccc([N+](=O)[O-])cc3)[C@H]2O1	2.02	> 100	> 100	> 100	> 100	> 100	> 100	31.4	3.11	2.07	3.91	
CC1(C)O[C@H]2[C@@H]([C@H]3COC(C)(C)O3)O[P@](=O)(c3ccccc3)[C@@H](O)[C@H]2O1	1.11	> 100	9.37	16.6	> 100	9.95	> 100	0.5	14.3	3.16	38.4	
CC1(C)O[C@H]2[C@@H]([C@H]3COC(C)(C)O3)O[P@](=O)(c3ccccc3)[C@@H](OS(C)(=O)=O)[C@H]2O1	4.85	> 100	3.45	1.96	24	2.08	> 100	1.11	6.28	2.71	6.81	
CC1(C)O[C@@H]2[C@H](O1)[C@@H](Nc1ccccc1)[P@](=O)(c1ccccc1)O[C@@H]2[C@H]1COC(C)(C)O1	1.26	> 100	3.83	2.48	24.2	1.96	> 100	10.3	9.99	1.82	2.68	
